Experimental findings from ChEMBL document CHEMBL4393716, “5-Chlorobenzofuran-2-carboxamides: From allosteric CB1 modulators to potential apoptotic antitumor agents” (Eur J Med Chem, 2019) are described below.

For data set [1], the system named is MCF7. Description: Antiproliferative activity against human MCF7 cells assessed as growth inhibition incubated for 48 hrs by MTT assay. Particulars: MCF7, 48 h. It counts as functional. The gist of the method:
(§1)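 MTT viability assay run on four human cancer lines: A549 (lung), MCF-7 (breast), Panc-1 (pancreatic) and HT29 (colon). GI50 derived per cell line from the MTT readout, following a previously reported protocol.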
On the technique in general: Tetrazolium assays rely on reduction of a dye to a coloured formazan, in cell work by metabolically active cells.

Data set [2] is described as follows: Cytotoxicity against human MCF10A cells assessed as reduction in cell viability at 50 uM incubated for 4 days by MTT assay. The format is cell-based, MCF-10A. The procedure, abridged:
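Non-tumorigenic human mammary epithelial MCF-10A cells were exposed to compounds for 4 days. Viability was read by MTT reduction and expressed as percent viable cells.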

The next data set relates to HT-29. Put plainly: Antiproliferative activity against human HT-29 cells assessed as growth inhibition incubated for 48 hrs by MTT assay. Particulars: HT-29, 48 h. It counts as functional. The gist of the method: as §1
The test system of another data set is PANC-1. Put plainly: Antiproliferative activity against human PANC1 cells assessed as growth inhibition incubated for 48 hrs by MTT assay. It counts as functional. To be noted: PANC-1, 48 h. The gist of the method: as §1
In data set [3] the test system is MCF7. Description: Induction of apoptosis in human MCF7 cells assessed as activation of caspase-3 level incubated for 24 hrs by enzyme assay relative to control. The format is functional. The gist of the method:
(§2)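 MCF-7 breast cells (ATCC) were grown in RPMI 1640 with 10% FBS at 37 °C, then treated with compounds. Active caspase-3, -8 or -9 protein was quantified (pg/mL) and expressed as fold over untreated control cells.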

Another data set deals with A549. Put plainly: Antiproliferative activity against human A549 cells assessed as growth inhibition incubated for 48 hrs by MTT assay. It counts as functional. To be noted: A549, 48 h. The gist of the method:
as §1

Data set [4] has as its system MCF7. Description: Induction of apoptosis in human MCF7 cells assessed as activation of caspase-8 level incubated for 24 hrs by enzyme assay relative to control. It counts as functional. The procedure, abridged:
as §2

Data set [5] has as its system MCF7. Description: Induction of apoptosis in human MCF7 cells assessed as activation of cytochrome C level incubated for 24 hrs by enzyme assay relative to control. The format is functional. The procedure, abridged: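 MCF-7 cells (ATCC) were cultured in RPMI 1640 plus 10% fetal bovine serum at 37 °C and stimulated with compounds. Cytochrome C level was measured and reported as fold over untreated control.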

Data set [6] deals with MCF7. Put plainly: Induction of apoptosis in human MCF7 cells assessed as decrease in Bcl2 level incubated for 24 hrs by RT-PCR relative to control. The format is functional.
The test system of data set [7] is MCF7. Put plainly: Induction of apoptosis in human MCF7 cells assessed as increase in Bax level incubated for 24 hrs by RT-PCR relative to control. The format is functional.
Data set [8] concerns MCF7. Description: Induction of apoptosis in human MCF7 cells assessed as activation of caspase-9 level incubated for 24 hrs by enzyme assay relative to control. The format is functional. The gist of the method: as §2
The subject of data set [9] is MCF7. Description: Induction of apoptosis in human MCF7 cells assessed as early apoptotic cells at 0 to 8 umol/L incubated for 24 hrs by annexin-V FITC and propidium iodide staining based flow cytometry analysis (reference value: 0.88 %). The format is functional. The gist of the method: (§3)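 MCF-7 cells were stained with annexin-V-FITC and propidium iodide and analysed by flow cytometry. Cells were classed as early apoptotic, late apoptotic or necrotic.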
A general note: In flow cytometry, cells or beads pass a laser one at a time.

Data set [10] has as its system MCF7. Put plainly: Induction of apoptosis in human MCF7 cells assessed as late apoptotic cells at 0 to 8 umol/L incubated for 24 hrs by annexin-V FITC and propidium iodide staining based flow cytometry analysis (reference value: 0.37%). The format is functional. The gist of the method:
as §3

Data set [11] concerns MCF7. Description: Cell cycle arrest in human MCF7 cells assessed as accumulation in G2/M phase incubated for 24 hrs by annexin-V FITC and propidium iodide staining based flow cytometry analysis (reference value: 8.87 %). It counts as functional.
The test system of data set [12] is MCF7. Put plainly: Cell cycle arrest in human MCF7 cells assessed as accumulation in G0/G1 phase incubated for 24 hrs by annexin-V FITC and propidium iodide staining based flow cytometry analysis (reference value: 53.71 %). The format is functional.
The subject of data set [13] is MCF7. Put plainly: Cell cycle arrest in human MCF7 cells assessed as accumulation in S phase incubated for 24 hrs by annexin-V FITC and propidium iodide staining based flow cytometry analysis (reference value: 37.42 %). The format is functional.
Data set [14] relates to MCF7. Put plainly: Cell cycle arrest in human MCF7 cells assessed as accumulation in pre G phase incubated for 24 hrs by annexin-V FITC and propidium iodide staining based flow cytometry analysis (reference value: 1.93 %). It counts as functional.
For data set [15], the system named is MCF7. Put plainly: Induction of apoptosis in human MCF7 cells assessed as necrotic cells at 0 to 8 umol/L incubated for 24 hrs by annexin-V FITC and propidium iodide staining based flow cytometry analysis (reference value: 0.68 %). It counts as functional. The procedure, abridged:
as §3

Take `CCc1c(C(=O)NCCc2ccc(N3CCCCC3)cc2)oc2ccc(Cl)cc12`: the GI50 with MCF7 [1] is 3.6 µM; in the data set with HT-29, 4.8 µM; in the data set on PANC-1, 4.6 µM; in the data set with A549 it was 4.5 µM. For the same compound, the viability at 96 h, 50 µM in data set [2] turned out to be 82%. Moreover, the “fold change (FC)” value with MCF7 [3] amounted to 5.71.

Turning to `CCc1c(C(=O)NCCc2ccc(N(C)C)cc2)oc2ccc(Cl)cc12`, the GI50 worked out at 4.7 µM with MCF7 [1], 6.5 µM in the data set with HT-29, 5.5 µM in the data set on PANC-1 and 4.8 µM in the data set on A549. Besides, the viability at 96 h, 50 µM in data set [2] was 85%. Besides, the “fold change (FC)” value in the data set with MCF7 [3] turned out to be 3.87.

`CCc1c(C(=O)N2CCC(Cc3ccccc3)CC2)oc2ccc(Cl)cc12`: the GI50 with MCF7 [1] was 26.5 µM; in the data set with HT-29 it was 27.8 µM; with PANC-1, 33.7 µM; in the data set on A549, 27.9 µM. Also, in data set [2], the viability at 96 h, 50 µM is 90%.

For `CCc1c(C(=O)NCCc2ccccc2)oc2ccc(Cl)cc12`, the GI50 in the data set on MCF7 [1] stood at 7.5 µM; in the data set on HT-29, 7.7 µM; with PANC-1, 8.3 µM; in the data set with A549, 6 µM. Further, the viability at 96 h, 50 µM in data set [2] is 89%.

On to `Cc1c(C(=O)NCCc2ccc(N3CCOCC3)cc2)oc2ccc(Cl)cc12`, for which the GI50 in the data set on MCF7 [1] was found to be 3.1 µM; with HT-29, 3.9 µM; in the data set on PANC-1, 3.3 µM; with A549, 3.5 µM. Moreover, in data set [2], the viability at 96 h, 50 µM stood at 84%. The “fold change (FC)” value in the data set with MCF7 [4] was 5.23; with MCF7 [5], 11.26; in the data set with MCF7 [6] it was 2.56; with MCF7 [7] it was 19.7; in the data set with MCF7 [3], 5.9; in the data set on MCF7 [8], 13.58.

`Cc1c(C(=O)NCCc2ccc(N3CCCC3)cc2)oc2ccc(Cl)cc12`: the 50% growth inhibitory concentration (GI50) turned out to be 4.9 µM in the data set on MCF7 [1], 4.9 µM with HT-29, 4.8 µM in the data set on PANC-1 and 5.2 µM with A549. The viability at 96 h, 50 µM in data set [2] stood at 89%.

In the case of `CCc1c(C(=O)NCCc2ccc(N3CCCC3)cc2)oc2ccc(Cl)cc12`, the GI50 in the data set on MCF7 [1] stood at 4.4 µM; in the data set on HT-29 it was 5.4 µM; in the data set with PANC-1 it was 5.6 µM; in the data set with A549 it was 4.9 µM. For the same compound, in data set [2], the viability at 96 h, 50 µM was determined as 89%. For the same compound, the “fold change (FC)” value with MCF7 [3] is 5.17.

Consider `Cc1c(C(=O)N2CCC(Cc3ccccc3)CC2)oc2ccc(Cl)cc12`, for which the GI50 with MCF7 [1] turned out to be 16.4 µM; in the data set on HT-29, 16.9 µM; with PANC-1, 18.6 µM; with A549, 15.4 µM. Besides, the viability at 96 h, 50 µM in [2] was 96%.

For the compound `Cc1c(C(=O)NCCc2ccc(N(C)C)cc2)oc2ccc(Cl)cc12`, the GI50 is 6.8 µM in the data set on MCF7 [1], 6.9 µM with HT-29, 6.6 µM in the data set on PANC-1 and 6.9 µM in the data set on A549. For the same compound, the viability at 96 h, 50 µM in [2] is 90%.

With `Cc1c(C(=O)NCCc2ccccc2)oc2ccc(Cl)cc12`, the GI50 stood at 12.9 µM with MCF7 [1], 12.2 µM in the data set with HT-29, 12.5 µM in the data set on PANC-1 and 11.4 µM with A549. For the same compound, the viability at 96 h, 50 µM in [2] amounted to 87%.

Consider `CCc1c(C(=O)N2CCN(c3ccccc3)CC2)oc2ccc(Cl)cc12`, for which the 50% growth inhibitory concentration (GI50) in the data set on MCF7 [1] was 13.6 µM; in the data set with HT-29, 13.8 µM; with PANC-1, 13.8 µM; in the data set with A549 it was 14.7 µM. In addition, in data set [2], the viability at 96 h, 50 µM was determined as 82%.

Take `Cc1c(C(=O)N2CCN(c3ccccc3)CC2)oc2ccc(Cl)cc12`: the GI50 in the data set with MCF7 [1] was 35.4 µM; in the data set on HT-29, 34.7 µM; with PANC-1, 36 µM; in the data set on A549, 29.5 µM. Further, the viability at 96 h, 50 µM in data set [2] is 92%.

`CCc1c(C(=O)NCCc2ccc(N3CCOCC3)cc2)oc2ccc(Cl)cc12`: the GI50 was determined as 0.7 µM with MCF7 [1], 1.6 µM in the data set on HT-29, 1.3 µM in the data set with PANC-1 and 1.8 µM with A549. Moreover, the viability at 96 h, 50 µM in data set [2] worked out at 91%. Further, the Activity in the data set on MCF7 [9] came out at 8.92%; in the data set on MCF7 [10], 23.08%; with MCF7 [11] it was 43.96%; in the data set with MCF7 [12], 24.53%; with MCF7 [13], 31.49%; in the data set on MCF7 [14] it was 34.29%. In addition, in the data set with MCF7 [15], the Activity turned out to be 2.29%. The “fold change (FC)” value in the data set on MCF7 [4] is 9.64; with MCF7 [5], 16.83; with MCF7 [6], 5.77; in the data set on MCF7 [7], 34.46; in the data set with MCF7 [3], 8.1; with MCF7 [8], 15.98.

On to `Cc1c(C(=O)NCCc2ccc(N3CCCCC3)cc2)oc2ccc(Cl)cc12`, for which the GI50 with MCF7 [1] was determined as 4.9 µM; in the data set on HT-29, 4.9 µM; in the data set with PANC-1 it was 4.1 µM; in the data set on A549, 4.4 µM. For the same compound, in [2], the viability at 96 h, 50 µM came to 79%. Besides, the “fold change (FC)” value with MCF7 [3] amounted to 4.83.

On to `COc1cccc2c1C(=O)c1c(O)c3c(c(O)c1C2=O)C[C@@](O)(C(=O)CO)C[C@@H]3O[C@H]1C[C@H](N)[C@H](O)[C@H](C)O1` [DOXORUBICIN], for which the GI50 in the data set on MCF7 [1] turned out to be 0.9 µM; in the data set on HT-29, 1.01 µM; with PANC-1, 1.41 µM; in the data set with A549 it was 1.21 µM. The “fold change (FC)” value in the data set with MCF7 [4] worked out at 10.07; with MCF7 [5], 13.13; in the data set with MCF7 [6], 5.1; in the data set on MCF7 [7], 33.42; in the data set with MCF7 [3], 7.66; with MCF7 [8], 17.4. Besides, the Activity in the data set with MCF7 [14] is given as 22.17%.

As a reminder, the GI50 is the concentration that inhibits growth by half. One may read the viability as a read-out of living cells in per cent, often relative to untreated cells.
